Screening data as filed in PubChem.
RGS4 act: RGS4 potentiation or activation; B-score at 10 µM; 0.92% of 310,000 active; HEK293 M3R/inducible RGS4, carbachol calcium flux Fluo4; stronger effect = lower value;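 active = B-score of the integrated calcium signal more than 4 SD below the library mean, with starting fluorescence not abnormally high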;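 also: negative B-score means reduced calcium response which marks RGS4 activation or potentiation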
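System – HEK293 FlpIn-TREx cells, stable M3R, doxycycline-inducible RGS4 · Reagent – ECmax carbachol challenge · Times – compound preincubation 20 min at room temperature before agonist · Technique – Fluo4 fluorescence kinetic imaging of calcium · Measure – B score of integrated Fluo4 ratio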
MrgX1 PAM: allosterically activates human MrgX1 receptor signaling; MrgX1-HEK293, Fluo-4 calcium flux, FDSS; stronger effect = higher value; B-score at 10 µM; AID 588675; Q96LB2; 0.63% of 310,000 active;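 active = plate-corrected calcium response at least 3 library SD above typical, normal starting fluorescence, not activating the receptor alone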;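 also: compound read alongside a low EC10 to EC30 dose of BAM8-22 agonist; peak minus trough fluorescence over baseline measured at the second addition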
Target sequence (Q96LB2 whole entry, looked up): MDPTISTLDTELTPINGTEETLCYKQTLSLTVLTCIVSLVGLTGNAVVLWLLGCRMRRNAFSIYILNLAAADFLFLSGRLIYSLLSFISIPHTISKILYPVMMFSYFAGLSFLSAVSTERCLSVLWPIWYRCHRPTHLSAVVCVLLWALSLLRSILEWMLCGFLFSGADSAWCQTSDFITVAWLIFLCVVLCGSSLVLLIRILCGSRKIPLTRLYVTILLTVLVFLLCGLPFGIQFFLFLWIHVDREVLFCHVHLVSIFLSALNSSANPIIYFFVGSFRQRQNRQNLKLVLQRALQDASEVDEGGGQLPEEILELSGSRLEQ
MrgX1 agonist: human MrgX1 receptor agonism, primary screen; Q96LB2; MrgX1-HEK293 cells, Fluo-4 calcium fluorescence, agonist mode; stronger effect = higher value; B-score at 10 µM; 0.44% of 310,000 active;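 active = calcium response B-score plate-corrected fluorescence ratio at least 3 library SD, with starting fluorescence B-score inside 5 SD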
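Material: HEK293 cells stably expressing human MrgX1 receptor | Quantity: 15,000 cells per well | Times: Cells plated overnight, dye loaded 0.5 h 37 °C, 0.5 h room temperature | Measured by: Kinetic Fluo-4 NW fluorescence of intracellular calcium | Control set: Positive and negative controls per plate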
MrgX1 antagonist: human MrgX1 receptor antagonism, primary screen. MRGX1-HEK293 calcium flux, Fluo-4, BAM8-22 antagonism; stronger effect = lower value. B-score at 10 µM. 1.3% of 310,000 active. AID 588676;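 active = calcium-response B-score plate-corrected more than 3 library SD below zero, starting fluorescence within 5 deviations, no agonist response on first addition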;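 also: peak minus trough fluorescence over baseline after final BAM8-22 challenge near maximal dose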
RGS4 inh: human RGS4 inhibition; P49798; 0.45% of 310,000 active; B-score at 10 µM; HEK293 M3R/RGS4 inducible, Fluo-4 calcium flux; stronger effect = higher value; triggered by carbachol at its EC20;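 active = B-score, a plate-corrected calcium signal, over three deviations above library mean, with baseline fluorescence within five deviations of library mean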;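 also: RGS4 expression induced by doxycycline in cells with stable M3 receptor; B-score is computed from the integrated fluorescence ratio over baseline after carbachol; higher B-score means a larger calcium signal and so more RGS4 inhibition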
Target sequence (P49798 whole entry, looked up): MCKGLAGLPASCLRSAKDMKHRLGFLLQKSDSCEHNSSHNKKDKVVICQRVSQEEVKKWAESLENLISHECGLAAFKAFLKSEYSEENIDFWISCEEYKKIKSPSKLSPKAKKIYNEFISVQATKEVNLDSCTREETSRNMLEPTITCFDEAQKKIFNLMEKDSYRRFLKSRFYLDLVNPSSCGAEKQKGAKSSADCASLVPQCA
MrgX1 PAM conf: human MrgX1 positive allosteric modulation, re-confirmation. MrgX1-HEK293, Fluo-4 calcium fluorescence, FDSS. shares compounds with MrgX1 PAM. 13% of 1,200 active. activation (ratio percentage), % at 10 µM. AID 602413;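 active = ratio at least 3 SD above the weak peptide control, stable starting fluorescence, no direct agonism earlier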;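 also: compound followed by low BAM8-22 agonist challenge near EC20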
HEK293 Ca flux: MrgX1 antagonist counter-screen hit in parental HEK293 cells; shares compounds with MrgX1 antagonist; Fluo-4 calcium fluorescence, FDSS; fluorescence ratio F(max-min)/F0 at 10 µM; 2% of 4,000 active; AID 624111;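 active = duplicate-averaged calcium fluorescence ratio at least three times the standard deviation of buffer wells, a nonspecific response in parental cells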
HEK293 Ca counter: MrgX1 allosteric activator counter-screen hit in parental HEK293 cells. shares compounds with MrgX1 antagonist. parental HEK293 calcium flux, Fluo-4 fluorescence ratio; stronger effect = higher value. fluorescence ratio F(max-min)/F0 at 10 µM. 0.4% of 4,000 active. AID 624114;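 active = calcium fluorescence ratio, averaged over duplicates, at least 3 SD of the buffer-well ratio, meaning a nonspecific response in receptor-free cells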;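 also: untransfected parental HEK293 lacking MrgX1 used as counterscreen for MrgX1 allosteric activators; fluorescence change taken during the second addition on a kinetic imager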
HEK293 Ca cntr2: MrgX1 activator counter-screen hit in parental HEK293 cells; fluorescence ratio F(max-min)/F0 at 10 µM; Fluo-4 calcium fluorescence (FDSS); stronger effect = higher value; shares compounds with MrgX1 antagonist; 8.7% of 4,000 active;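 active = calcium fluorescence ratio at least three times the spread of buffer wells, meaning a non-specific response in parental cells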
* marks the source's active call; other numbers are inactive results; i = inactive; x = no result shown. An excerpt weighted towards active compounds, which were near 3.5% of everything screened.

SMILES	RGS4 act	MrgX1 PAM	MrgX1 agonist	MrgX1 antagonist	RGS4 inh	MrgX1 PAM conf	HEK293 Ca flux	HEK293 Ca counter	HEK293 Ca cntr2
O=C(c1ccco1)N1CCN(C(=O)C2CC(=O)N(c3ccccc3)C2)CC1 (stereo not given)	i	i	i	i	i	x	x	x	x
Nc1nc(Cl)cc(Sc2ccc(F)cc2)n1	i	6.7*	i	i	i	i	i	i	i
CC1(C)Cc2ccccc2-c2nnc(SCC(=O)N3CCN(c4ccccc4)CC3)n21	i	10*	i	i	i	9.3%*	i	i	i
O=C(CC(Cc1ccccc1)C(=O)O)Nc1ccc(Cl)c(Cl)c1 (stereo not given)	i	i	i	i	i	x	x	x	x
Cc1c(CCC(=O)N2CCC(C(=O)O)CC2)c(=O)oc2cc3oc4c(c3cc12)CCCC4	i	i	i	i	i	x	x	x	x
Cc1nn(C)c(C(=O)NC2C3CC4CC(C3)CC2C4)c1Cl (stereo not given)	i	13*	i	i	i	i	i	i	i
CNc1nc(Sc2cccc(C(F)(F)F)c2)cc(C(F)(F)F)n1	i	10*	i	i	i	i	i	i	i
COc1ccc(-c2oc(NC(=O)CSc3ncn[nH]3)c(C#N)c2-c2ccc(OC)cc2)cc1	i	i	i	i	i	x	x	x	x
Cc1ccccc1Nc1ncnc2c1cnn2-c1ccccc1	i	11*	i	i	i	i	i	i	i
CCC(C)n1c(NC(=O)c2ccccc2)c(C#N)c2nc3ccccc3nc21 (stereo not given)	i	7.9*	i	i	i	i	i	i	i
Cc1cccc(N(C)C(=O)c2cnn(-c3ccccc3)c2C)c1	i	13*	i	i	i	i	i	i	i
Cc1ccc(OCC(=O)Nc2ccc(N3CCN(C(=O)c4ccco4)CC3)cc2)cc1C	i	10*	i	i	i	i	i	i	i
O=C(c1cc(-c2cccc(Cl)c2)on1)N1CCCCCC1	i	12*	i	i	i	i	i	i	i
Cc1cc(C)n(-c2nnc(C)n2/N=C/c2ccccc2O)n1	i	i	i	i	i	x	x	x	x
CCNc1nc2[nH]c(=O)c3c(c2s1)OC(N)=C(C#N)C3c1ccc(C)cc1 (stereo not given)	i	16*	i	i	i	i	i	i	51*
O=C(N/N=C\c1c(O)ccc2ccccc12)c1ccc(S(=O)(=O)N2CCCCC2)cc1	i	20*	i	i	i	i	0.42*	i	65*
Nc1c(Cl)ncnc1NCCc1ccc(O)cc1	i	i	i	i	i	x	x	x	x
O=C(Nc1nc2ccc(F)cc2s1)c1cccs1	i	9.3*	i	i	i	i	i	i	i
Clc1cc(CSc2ccccc2)nc(-c2ccccc2)n1	i	i	i	i	i	x	x	x	x
COc1cc(SC)ccc1C(=O)OCC(=O)N1CCCC1	i	11*	i	i	i	i	i	i	i
Cc1cc(C)cc(NC(=S)N2CCC(NC(=O)C3CCCCC3)CC2)c1	i	8.6*	i	i	i	i	i	i	i
Cc1cccc(NS(=O)(=O)c2c(C)nc3scc(C)n3c2=O)c1	i	21*	i	i	i	i	i	i	i
NC(=O)c1ccsc1NC(=O)COC(=O)Cc1c[nH]c2ccccc12	i	8.9*	i	i	i	27%*	i	i	i
COc1ccccc1Oc1ncnc2c1oc1ccccc12	i	15*	i	i	i	33%*	i	i	i
Cc1sc2nc(-c3ccc(Br)cc3)oc(=O)c2c1C	i	6.6*	i	i	i	i	i	i	i
SMILES	RGS4 act	MrgX1 PAM	MrgX1 agonist	MrgX1 antagonist	RGS4 inh	MrgX1 PAM conf	HEK293 Ca flux	HEK293 Ca counter	HEK293 Ca cntr2
O=C(NC1=NCCS1)c1ccccc1OCc1ccccc1Cl	i	i	i	i	i	x	x	x	x
O=C(Nc1nncs1)C1CC(=O)N(C2CCCC2)C1 (stereo not given)	i	i	i	i	i	x	x	x	x
Cc1ccc(NC2(C#N)C(=O)Nc3ccccc32)cc1C (stereo not given)	i	9*	i	i	i	i	i	i	47*
O=C1c2cccc(OCC(=O)N3CCCc4ccccc43)c2CCN1Cc1cccnc1	i	18*	i	i	i	i	i	i	i
Cc1nc(S/C(=C/c2ccc(-c3ccc(Cl)cc3)o2)C(=O)O)n[nH]1	i	i	i	i	i	x	x	x	x
CCOC(=O)Cc1csc(NC(=O)c2ccc(Br)cc2)n1	i	12*	i	i	i	i	i	i	i
Cc1cc(S(=O)(=O)Nc2ccc(C(=O)NCCCN3CCCC3=O)cc2)ccc1F	i	i	i	i	i	x	x	x	x
Cn1nc(C(F)(F)F)c(-c2ccc(Br)cc2)c1NC(=O)c1ccco1	i	20*	i	i	i	i	i	i	i
CS(=O)(=O)N1N=C(c2cccs2)CC1c1ccc(F)cc1 (stereo not given)	i	21*	i	i	i	i	i	i	i
COn1c2c(c3c4nonc4ccc31)CCCC2	i	i	i	i	i	x	x	x	x
N#C/C(=C/c1ccc(N2CCCCCC2)o1)c1cccc(F)c1	i	i	i	i	i	x	x	x	x
CCOc1ccccc1NC(=O)Cc1coc2ccc(C)cc12	i	14*	i	i	i	i	i	i	i
O=C(Nc1nc(-c2ccccc2)ns1)c1cccs1	i	7.5*	i	i	i	2.7%*	i	i	i
Cc1ccc(CNC(=O)N2CCN(S(=O)(=O)c3ccccc3)CC2)cc1	i	i	i	i	i	x	x	x	x
CN(C)S(=O)(=O)c1cccc(COC(=O)CN2C(=O)NC3(CCCC3)C2=O)c1	i	i	i	i	i	x	x	x	x
COc1cccc(CNc2cnc3ccccc3c2)c1O	i	7.1*	i	i	i	i	i	i	i
Cc1cccnc1NC(=O)c1ccc(OCc2c(C)noc2C)cc1	i	i	i	i	i	x	x	x	x
